ChEMBL document CHEMBL1129396, “2-amino-4-oxo-5-substituted-pyrrolo[2,3-d]pyrimidines as nonclassical antifolate inhibitors of thymidylate synthase” (J Med Chem, 1996)

Columns and labels:
[1] = test system: Squamous carcinoma cell line; experiment: Growth inhibition of the FaDu Human Squamous Cell carcinoma cell line; type: functional, cell-based
Dihydrofolate reductase [2] = molecular target: T1, Dihydrofolate reductase (Rattus norvegicus, UniProt Q920D2); experiment: The inhibitory concentration of compound against Dihydrofolate reductases on rat liver (rl); type: tissue-based
T1 sequence (Q920D2 whole entry): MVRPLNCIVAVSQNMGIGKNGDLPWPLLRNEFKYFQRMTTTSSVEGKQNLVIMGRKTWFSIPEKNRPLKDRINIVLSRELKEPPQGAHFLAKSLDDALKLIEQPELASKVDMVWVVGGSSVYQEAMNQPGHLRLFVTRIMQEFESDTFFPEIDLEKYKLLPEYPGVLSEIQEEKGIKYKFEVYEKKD
Method in brief: (§1)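 Run at 37 °C with 90 µM dihydrofolic acid as substrate and 119 µM NADPH as cofactor, in the presence of 150 mM KCl.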

[3] = molecular target: T2, Bifunctional dihydrofolate reductase-thymidylate synthase (Toxoplasma gondii, UniProt Q07422); experiment: The inhibitory concentration of compound against Dihydrofolate reductases on Toxoplasma gondii; method in brief: as §1
T2 sequence (Q07422 whole entry): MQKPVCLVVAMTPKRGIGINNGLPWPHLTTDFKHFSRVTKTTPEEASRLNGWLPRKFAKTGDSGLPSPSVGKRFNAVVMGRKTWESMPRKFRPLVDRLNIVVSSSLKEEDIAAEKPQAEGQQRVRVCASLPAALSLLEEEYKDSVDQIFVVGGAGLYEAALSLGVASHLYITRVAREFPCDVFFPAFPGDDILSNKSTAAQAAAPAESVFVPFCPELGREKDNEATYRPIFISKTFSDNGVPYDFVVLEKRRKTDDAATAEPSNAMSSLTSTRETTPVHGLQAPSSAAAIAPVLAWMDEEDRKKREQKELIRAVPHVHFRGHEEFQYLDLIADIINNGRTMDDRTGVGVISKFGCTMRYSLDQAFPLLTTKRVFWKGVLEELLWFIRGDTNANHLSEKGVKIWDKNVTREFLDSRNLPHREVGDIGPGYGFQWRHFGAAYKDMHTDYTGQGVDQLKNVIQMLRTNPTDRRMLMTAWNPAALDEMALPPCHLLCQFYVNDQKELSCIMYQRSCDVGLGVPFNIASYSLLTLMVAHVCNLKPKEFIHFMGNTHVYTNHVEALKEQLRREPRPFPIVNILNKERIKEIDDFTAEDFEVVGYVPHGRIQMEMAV

[4] = molecular target: Thymidylate synthase (Escherichia coli) (UniProt C3SWJ7); experiment: Percent inhibition of Thymidylate synthase in Escherichia coli; details: concentration not given here
[5] = molecular target: T3, Thymidylate synthase (Lactobacillus casei) (UniProt P00469); experiment: Percent inhibition of Thymidylate synthase in Lactobacillus casei; details: Lacticaseibacillus casei; concentration not given here
T3 sequence (whole entry): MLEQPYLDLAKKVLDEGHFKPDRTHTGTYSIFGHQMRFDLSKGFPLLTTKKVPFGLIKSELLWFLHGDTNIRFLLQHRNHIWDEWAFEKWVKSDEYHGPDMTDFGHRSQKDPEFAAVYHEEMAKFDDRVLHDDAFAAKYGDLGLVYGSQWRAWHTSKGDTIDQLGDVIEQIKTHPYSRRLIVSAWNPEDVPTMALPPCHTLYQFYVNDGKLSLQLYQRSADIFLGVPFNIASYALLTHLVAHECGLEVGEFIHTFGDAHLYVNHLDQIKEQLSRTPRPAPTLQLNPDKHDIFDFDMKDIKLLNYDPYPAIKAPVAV

Dihydrofolate reductase [6] = molecular target: T1, Dihydrofolate reductase; experiment: The inhibitory concentration of compound against Dihydrofolate reductases on rat liver; method in brief: as §1
Thymidylate synthase [7] = molecular target: Thymidylate synthase (Homo sapiens, UniProt P04818); experiment: The inhibitory concentration of compound was evaluated on Human Thymidylate synthase
Thymidylate synthase [8] = molecular target: T4, Thymidylate synthase (Lactobacillus casei, UniProt P00469); experiment: The inhibitory concentration of compound was evaluated on Lactobacillus casei Thymidylate synthase; parameters: species or system Lacticaseibacillus casei
T4 sequence (P00469 whole entry): T3 sequence (whole entry)

Thymidylate synthase [9] = molecular target: Thymidylate synthase (Escherichia coli, UniProt C3SWJ7); experiment: The inhibitory concentration of compound was evaluated on Escherichia coli Thymidylate synthase
Chain of Thymidylate synthase (Escherichia coli, UniProt C3SWJ7) (C3SWJ7 whole entry): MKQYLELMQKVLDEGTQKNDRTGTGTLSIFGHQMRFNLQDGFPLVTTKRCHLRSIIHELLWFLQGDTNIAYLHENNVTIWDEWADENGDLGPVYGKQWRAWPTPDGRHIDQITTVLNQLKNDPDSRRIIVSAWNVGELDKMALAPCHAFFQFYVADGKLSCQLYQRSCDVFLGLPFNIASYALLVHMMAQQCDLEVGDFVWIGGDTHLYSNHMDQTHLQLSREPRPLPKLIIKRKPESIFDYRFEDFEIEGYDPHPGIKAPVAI

Chain of Thymidylate synthase (Escherichia coli) (C3SWJ7 1-264): as the sequence (C3SWJ7 whole entry) above
Chain of Thymidylate synthase (Homo sapiens, UniProt P04818) (P04818 whole entry): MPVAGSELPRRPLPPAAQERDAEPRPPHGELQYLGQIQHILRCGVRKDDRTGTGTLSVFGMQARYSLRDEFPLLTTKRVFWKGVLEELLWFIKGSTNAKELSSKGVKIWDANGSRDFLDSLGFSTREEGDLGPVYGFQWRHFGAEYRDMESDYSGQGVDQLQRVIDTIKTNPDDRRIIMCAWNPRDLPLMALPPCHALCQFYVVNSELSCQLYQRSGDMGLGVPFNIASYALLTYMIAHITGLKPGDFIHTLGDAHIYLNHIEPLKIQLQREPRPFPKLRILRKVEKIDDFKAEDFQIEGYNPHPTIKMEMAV

SMILES | EC50 [1] | IC50 [3] | inhibition [4] | IC50 (Dihydrofolate reductase [6]) | IC50 (Thymidylate synthase [7]) | IC50 (Thymidylate synthase [8]) | IC50 (Thymidylate synthase [9]) | also measured
Cc1[nH]c2nc(N)nc(O)c2c1Sc1ccc(Cl)cc1 | 6.7 µM | 3.1 µM | – | – | – | – | – | IC50 (Dihydrofolate reductase [2]): 24.6 µM
CN(Cc1ccc(S(=O)(=O)N2CCOCC2)cc1)c1ccc2c3c(cccc13)C(N)=N2 | 1 µM | – | – | – | – | – | – | –
Cc1[nH]c2nc(N)nc(O)c2c1Sc1ccc2ccccc2c1 | – | – | 36% | – | – | – | – | inhibition [5]: 32%
Cc1[nH]c2nc(N)[nH]c(=O)c2c1Sc1ccc([N+](=O)[O-])cc1 | 1.5 µM | 244 µM | – | 7470 µM | – | – | – | –
Cc1[nH]c2nc(N)[nH]c(=O)c2c1Sc1ccc2ccccc2c1 | – | – | – | – | 2 µM | > 25 µM | > 25 µM | –
COc1ccc(Sc2c(C)[nH]c3nc(N)nc(O)c23)cc1OC | > 10 µM | – | 30% | – | – | – | – | –
Cc1[nH]c2nc(N)[nH]c(=O)c2c1Sc1ccc(Cl)c(Cl)c1 | – | 11.7 µM | – | > 20 µM | – | – | – | –
COc1ccc(Sc2c(C)[nH]c3nc(N)[nH]c(=O)c23)cc1OC | – | 20 µM | – | > 21 µM | – | – | – | –
Cc1[nH]c2nc(N)nc(O)c2c1Sc1ccncc1 | – | – | – | – | 0.34 µM | 100 µM | > 29 µM | –
Cc1[nH]c2nc(N)nc(O)c2c1Sc1ccccc1 | > 10 µM | – | 30% | – | 30 µM | > 30 µM | > 30 µM | –
